Test results: ChEMBL document CHEMBL1157908, “Macrocyclic pyridyl polyoxazoles: selective RNA and DNA G-quadruplex ligands as antitumor agents” (J Med Chem, 2010)
pIC50: −log10 of the molar value.

Assays:
[1] = Cytotoxicity against human RPMI8402 cells by MTA assay; format: functional, cell-based; conditions: RPMI 8402
Outline: (§1)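 MTT microtiter assay. Cells were kept at 37 °C in 5% CO2 in RPMI with 10% heat-inactivated FBS, 2 mM L-glutamine and penicillin/streptomycin. Continuous exposure to a range of drug concentrations for four days, then MTT read-out. Drug-free control included. IC50 from at least two assays, each in six replicate wells.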

[2] = Cytotoxicity against human KBV1 cells expressing MDR1 by MTA assay; format: functional, cell-based; conditions: KB-V1; outline: as §1
[3] = Cytotoxicity against wild type human KB3-1 cells by MTA assay; format: functional, cell-based; conditions: KB 3-1; outline: as §1
[4] = Cytotoxicity against human KBH5.0 cells expressing efflux transporter BCRP by MTA assay; format: functional, cell-based; conditions: KBH5.0 cell; outline: as §1
Nucleic Acid [5] = assay: Thermal stabilization of Salmon testes duplex DNA assessed as change in transition temperature at 15 uM after 4 hrs by temperature-dependent spectrophotometry in presence of 150 mM K+ ions; format: nucleic-acid assay; conditions: Salmonidae
Outline: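 Salmon testes duplex DNA at 30 μM base pair with ligand at 15 μM. Buffer 10 mM potassium phosphate pH 7.5 with 132 mM KCl (150 mM K+). DNA preheated at 90 °C for 5 min and cooled slowly over 4 hr. Temperature-dependent absorbance recorded in 1 cm quartz cells.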

Nucleic Acid [6] = assay: Thermal stabilization of […] poly(rA).poly(rU) duplex RNA assessed as change in transition temperature at 15 uM after 4 hrs by temperature-dependent spectrophotometry in presence of 150 mM K+ ions; format: nucleic-acid assay
Nucleic Acid [7] = assay: Thermal stabilization of human G-quadruplex d[T2G3(T2AG3)3A] DNA assessed as change in transition temperature at 20 uM after 4 hrs by temperature-dependent spectrophotometry in presence of 150 mM K+ ions; format: nucleic-acid assay
Outline: (§2)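 UV melting in 1 cm quartz cells. Sample held 5 μM strand of hTel DNA 24mer or AurA RNA 22mer, with ligand at 20 μM. Buffer 10 mM potassium phosphate pH 7.5 plus 132 mM KCl (150 mM K+ total). Nucleic acids preheated at 90 °C for 5 min and slowly cooled over 4 hr before use. AurA transition followed at 295 nm.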

MIA PaCa-2 = assay: Cytotoxicity against human MIAPaCa2 cells; format: functional, cell-based
MDA-MB-435 [8] = assay: Antitumor activity against human MDA-MB-435 cells xenografted in NCR nu/nu mouse assessed as tumor volume at an escalating dose of 25 to 42 mg/kg, ip administered on day 10 post-implantation followed by subsequent dose regimen of 3 times a week on alternative days for 3 weeks measured after 35 days (RVb = > 1350 mm'3); format: functional; conditions: dose mg/kg 25-42; route intraperitoneal
Outline: (§3)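 Female NCR/NU NU mice, about 9 weeks old. Inoculated sc on the right flank with 1.5×10^6 MDA-MB-435 cells in 0.1 mL RPMI 1640. Groups of seven matched by tumor volume. Given ip 3× weekly on alternate days in escalating weekly doses. Control received 150 μl 10 mM citrate. Tumor volume (l × w^2)/2 measured by microcaliper at least twice weekly. % T/C = treated/control mean volume.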

Mus musculus [9] = assay: (§4) Toxicity in NCR nu/nu mouse xenografted with human MDA-MB-435 cells assessed as average body weight at an escalating dose of 25 to 42 mg/kg, ip administered on day 10 post-implantation followed by subsequent dose regimen of 3 times a week on alternative days for 3 weeks measured on day 17 (RVb = 22 +/- 1.8 g); format: organism-based; design: dose 25-42 mg/kg, route intraperitoneal; conditions: in vivo, 504 h
Outline: (§5)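 Female NCR/NU NU mice with sc MDA-MB-435 flank xenografts. Seven mice dosed ip 3× weekly on alternate days, escalating weekly from 25 through 32 to 42 mg/kg. Controls received 150 μl 10 mM citrate. Individual body weights taken at least twice weekly. Average ± standard deviation given for days 17, 24, 31 and 35.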

Mus musculus [10] = assay: as §4, with “35” for “17”, “24.6” for “22”, “1.3” for “1.8”; format: organism-based; design: dose 25-42 mg/kg, route intraperitoneal; conditions: in vivo, 504 h; outline: as §5
MDA-MB-435 [11] = assay: Antitumor activity against human MDA-MB-435 cells xenografted in NCR nu/nu mouse at an escalating dose of 25 to 42 mg/kg, ip administered on day 10 post-implantation followed by subsequent dose regimen of 3 times a week on alternative days for 3 weeks measured after 35 days relative to control; format: functional; conditions: dose mg/kg 25-42; route intraperitoneal; outline: as §3
Nucleic Acid [12] = assay: Thermal stabilization of r[AG4CG2CUG2UCG2AGUG2C] sequence of quadruplex RNA assessed as change in transition temperature at 20 uM after 4 hrs by temperature-dependent spectrophotometry in presence of 150 mM K+ ions; format: nucleic-acid assay; outline: as §2
Mus musculus [13] = assay: as §4, with “31” for “17”, “23.9” for “22”, “1” for “1.8”; format: organism-based; design: dose 25-42 mg/kg, route intraperitoneal; conditions: in vivo, 504 h; outline: as §5
Mus musculus [14] = assay: as §4, with “24” for “17”, “22.5” for “22”, “1.5” for “1.8”; format: organism-based; design: dose 25-42 mg/kg, route intraperitoneal; conditions: in vivo, 504 h; outline: as §5
Mus musculus [15] = assay: Toxicity in NCR nu/nu mouse xenografted with human MDA-MB-435 cells assessed as average body weight at 20 mg/kg, ip administered 3 times a week for 4 weeks measured on day 31 (RVb = 23.9 +/- 1 g); format: organism-based; design: dose 20 mg/kg, route intraperitoneal; conditions: in vivo, 672 h
MDA-MB-435 [16] = assay: Antitumor activity against human MDA-MB-435 cells xenografted in NCR nu/nu mouse at 20 mg/kg, ip administered 3 times a week for 4 weeks measured after 35 days post-implantation relative to control; format: functional; conditions: route intraperitoneal
Outline: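 Female NCR/NU NU mice bearing sc flank MDA-MB-435 xenografts (1.5×10^6 cells), groups matched by tumor volume. Eight mice dosed ip at 20 mg/kg, 3× weekly for four weeks from day 0. Tumor volume (l × w^2)/2 measured by caliper at least twice weekly. % T/C = average treated volume over citrate-control volume.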

Row | Structure (SMILES) | pIC50 [1] | pIC50 [2] | pIC50 [3] | pIC50 [4] | further results
1 | O=C1NCc2cc(Br)cc(c2)CNC(=O)c2coc(n2)-c2coc(n2)-c2cc(OCCCN3C(=O)c4ccccc4C3=O)cc(n2)-c2nc(co2)-c2nc1co2 | 6.00 | < 5.00 | 6.00 | < 5.00 | 
2 | O=C1NCc2cc(Br)cc(c2)CNC(=O)c2coc(n2)-c2coc(n2)-c2cccc(n2)-c2nc(co2)-c2nc1co2 | 6.52 | < 5.00 | 7.22 | 6.00 | 
3 | O=C1NCc2cccc(n2)CNC(=O)c2coc(n2)-c2coc(n2)-c2cccc(n2)-c2nc(co2)-c2nc1co2 | < 5.30 | < 5.30 | < 5.30 | < 5.30 | 
4 | O=C1NCc2cc(Br)cc(c2)CNC(=O)c2coc(n2)-c2coc(n2)-c2cc(Br)cc(n2)-c2nc(co2)-c2nc1co2 | < 5.00 | < 5.00 | < 5.00 | < 5.00 | 
5 | O=C1NCc2cccc(c2)CNC(=O)c2coc(n2)-c2csc(n2)-c2cccc(n2)-c2nc(co2)-c2nc1co2 | 6.00 | < 5.00 | 6.59 | < 5.00 | 
6 | O=C1NCc2cccc(c2)CNC(=O)c2coc(n2)-c2coc(n2)-c2cccc(n2)-c2nc(co2)-c2nc1co2 | 5.98 | 5.35 | 5.92 | 5.82 | deltaT (Nucleic Acid [5]): 0 °C; deltaT (Nucleic Acid [6]): 0 °C; deltaT (Nucleic Acid [7]): 7.5 °C
7 | O=C1NCCNCCNC(=O)c2coc(n2)-c2coc(n2)-c2cccc(n2)-c2nc(co2)-c2nc1co2 | < 5.00 | < 5.00 | 5.40 | < 5.00 | 
8 | CC(C)[C@@H]1NC(=O)c2coc(n2)-c2coc(n2)-c2coc(n2)[C@H](C(C)C)NC(=O)c2coc(n2)-c2coc(n2)-c2coc1n2 [HEXAOXAZOLE DIVALINE] | 6.22 | 5.07 | 6.40 | 6.30 | pIC50 (MIA PaCa-2): 6.30
9 | CN(C)CCc1cc2cc(c1)CNC(=O)c1coc(n1)-c1coc(n1)-c1cccc(n1)-c1nc(co1)-c1nc(co1)C(=O)NC2 | 6.74 | < 5.00 | 7.40 | 6.26 | Activity (MDA-MB-435 [8]): <400 mm3; deltaT (Nucleic Acid [5]): 0 °C; deltaT (Nucleic Acid [6]): 0.5 °C; Activity (Mus musculus [9]): 19.7 g; Activity (Mus musculus [10]): 21.2 g; deltaT (Nucleic Acid [7]): 20.5 °C; T/C (MDA-MB-435 [11]): 27.7%; deltaT (Nucleic Acid [12]): 37 °C; Activity (Mus musculus [13]): 20.9 g; Activity (Mus musculus [14]): 20.2 g
10 | CCc1c2c(nc3ccc(OC(=O)N4CCC(N5CCCCC5)CC4)cc13)-c1cc3c(c(=O)n1C2)COC(=O)[C@]3(O)CC [IRINOTECAN] |  |  |  |  | Activity (Mus musculus [15]): 18.4 g; T/C (MDA-MB-435 [16]): 6.1%
